Reference: ChEMBL document CHEMBL1153740, “Quassinoids from Eurycoma longifolia” (J Nat Prod, 2009)

tested on: HT-1080; assay: Cytotoxicity against human HT1080 cells after 72 hrs by MTT assay; type: functional, cell-based; conditions: HT-1080, 72 h
Method in brief: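 HT-1080 human fibrosarcoma cells, harvested in exponential growth, seeded at 2 × 10^3 cells/well and left 24 h at 37 °C in humidified 5% CO2 to attach. Exposed to varying concentrations of test compounds in medium for 72 h. MTT (0.5 mg/mL) added for 2 h, formazan extracted with DMSO, absorbance read at 550 nm. Viability and IC50 taken from means of three wells.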

SMILES	IC50 [µM]
C[C@H]1[C@H]2OC(=O)[C@@H]1[C@]1(C)C(=O)C=C3[C@@](C)([C@H]1[C@H]2O)[C@H](O)[C@@H](O)[C@H]1O[C@@]31C	> 100
C[C@H]1[C@H]2OC(=O)[C@@H]1[C@]1(C)C(=O)C=C3C4(C)OC4C(=O)[C@@H](O)[C@]3(C)[C@H]1[C@H]2O (stereo partly drawn)	> 100
CC1=CC(=O)[C@@H](O)[C@]2(C)[C@H]3[C@@H](O)[C@@H]4OC(=O)[C@@H]([C@H]4C)[C@]3(C)C(=O)C[C@@]12O	8.8
CC1=CC(=O)O[C@@H]1[C@@]1(C)C[C@H]2OC(=O)[C@H](O)[C@@]3(O)[C@@H](C)[C@@H](O)[C@@]4(O)OC[C@]23[C@@H]14	> 100
CC1=CC(=O)[C@@H](O)[C@]2(C)[C@H]3[C@@H](O)[C@H](O)[C@H](C)[C@]4(O)[C@@H](O)C(=O)O[C@H](C[C@@H]12)[C@]34C	1.1
CC1=CC(=O)[C@@H](O)[C@]2(C)[C@H]3[C@]4(O)OC[C@@]35[C@@H](C[C@@H]12)OC(=O)[C@H](O)[C@]5(O)[C@@H](C)[C@H]4O	90
CC(=O)O[C@@H]1[C@H](C)[C@]2(O)[C@@H](OC(C)=O)C(=O)O[C@@H]3C[C@H]4C(C)=CC(=O)[C@@H](O)[C@]4(C)[C@H]4[C@]1(O)OC[C@]432	> 100
CC1=CC(=O)[C@@H](O)[C@@]2(C)[C@H]1[C@@H](O)[C@H]1OC(=O)[C@H](O)[C@@]3(O)[C@@H](C)[C@@H](O)[C@H](O)[C@H]2[C@@]13C	90
CC1=C2C(=O)[C@H](O)[C@]3(C)[C@H]([C@@H](O)[C@@H]4OC(=O)[C@H]3[C@H]4C)[C@@]2(C)[C@H](O)[C@@H](O)C1	> 100
CC1=C[C@H](O)[C@@H](O)[C@@]2(C)[C@H]1[C@@H](O)C(=O)[C@@]1(C)[C@H]3C(=O)O[C@H]([C@@H]3C)[C@H](O)[C@@H]12	65
CC1=CC(=O)[C@@H](O)[C@@]2(C)C1=CC(=O)[C@]1(C)[C@@H]2[C@@H](O)[C@@H]2OC(=O)[C@H]1[C@H]2C	5.3
C=C1C[C@H](O)[C@@H](O)[C@@]2(C)[C@H]1CC(=O)[C@@]1(C)[C@H]3C(=O)O[C@H]([C@@H]3C)[C@H](O)[C@@H]12	45
CC1=CC(=O)[C@@H](O)[C@@]2(C)[C@H]1[C@@H](O)C(=O)[C@@]1(C)[C@H]3C(=O)O[C@H]([C@@H]3C)[C@H](O)[C@@H]12	5
CC1=CC(=O)[C@@H](O)[C@]2(C)[C@H]3[C@@H](O)[C@@H]4OC(=O)[C@@H]([C@H]4C)[C@]3(C)[C@H](O)C[C@@H]12	6.2
COc1cccc2c1C(=O)c1c(O)c3c(c(O)c1C2=O)C[C@@](O)(C(=O)CO)C[C@@H]3O[C@H]1C[C@H](N)[C@H](O)[C@H](C)O1 [DOXORUBICIN]	0.53
CC1=C[C@H](O)[C@@H](O)[C@@]2(C)[C@H]1CC(=O)[C@@]1(C)[C@H]3C(=O)O[C@H]([C@@H]3C)[C@H](O)[C@@H]12 [EURYCOLACTONE E]	7.3
CC1=CC(=O)[C@@H](O)[C@@]2(C)[C@H]1CC(=O)[C@@]1(C)[C@H]3C(=O)O[C@H]([C@@H]3C)[C@H](O)[C@@H]12 [EURYCOMALACTONE]	0.98
C[C@H]1[C@H]2OC(=O)[C@@H]1[C@]1(C)C(=O)C=C3[C@H](C)C[C@H](O)[C@@H](O)[C@]3(C)[C@H]1[C@H]2O [EURYCOMALIDE A]	90
CC1=C[C@H](O)[C@@H](O)[C@@]2(C)C1=CC(=O)[C@]1(C)[C@@H]2[C@@H](O)[C@@H]2OC(=O)[C@H]1[C@H]2C [EURYCOMALIDE B]	39
O=c1[nH]cc(F)c(=O)[nH]1 [FLUOROURACIL]	5.2
CC1=CC(=O)[C@]2(C)[C@H]3[C@@H](O)[C@@H]4OC(=O)[C@@H]([C@H]4C)[C@]3(C)C(=O)C[C@@H]12 [LAURYCOLACTONE A]	> 100
CC1=CC(=O)[C@@]2(C)C1=CC(=O)[C@]1(C)[C@@H]2[C@@H](O)[C@@H]2OC(=O)[C@H]1[C@H]2C [LAURYCOLACTONE B]	> 100
CC1=CC(=O)[C@@H](O)[C@@]2(C)[C@H]1[C@@H](O)[C@H]1OC(=O)C3[C@@H](C)[C@H](O)[C@H](O)[C@H]2[C@]31C (stereo partly drawn) [LONGILACTONE]	19
